Results published in ChEMBL document CHEMBL1139866, “Synthesis and antimalarial property of orally active phenoxazinium salts” (J Med Chem, 2007).
pEC50: −log10 of the molar value. Values joined by “and” are separate entries in the source; they are usually repeats but may differ in a detail not shown here. Equal values may be shown once.

Tests used:
Plasmodium berghei [1] = experiment: Antimalarial activity against Plasmodium berghei NK65 infected ICR mice (Mus musculus) as reduced parasitaemia at 5 mg/kg intraperitoneal dose on day 4; type: functional; set-up: scale not given: the % may be the effect or the level left
Outline: (§1)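 Peters' four-day suppressive test with P. berghei NK-65 (drug-sensitive) in groups of five ICR mice, dosed intraperitoneally once daily for 4 days. Parasitemia on day 4 is compared with untreated infected controls to give % suppression. Survival is followed after treatment as mean survival days, observed up to day 30.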

Mus musculus [2] = experiment: Effect on survival of Plasmodium berghei NK65 infected ICR mice (Mus musculus) assessed as mean survival days at 5 mg/kg, intraperitoneal after 4 days; type: functional
Outline: (§2)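 Peters' four-day suppressive test in groups of five ICR mice infected with drug-sensitive P. berghei NK-65. Compound given ip once daily for 4 days. Day-4 parasitemia compared with untreated controls to give % suppression. Mice observed after the end of treatment to record mean survival days and the number alive on day 30.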

Plasmodium falciparum = experiment: Antimalarial activity against chloroquine-resistant Plasmodium falciparum K1 after 48 hrs; type: functional, organism-based
[3] = Ratio of EC50 for rat L6 cells to EC50 for Plasmodium falciparum K1; type: functional
Outline: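 Selectivity index is the EC50 against rat skeletal myoblast L-6 cells divided by the in vitro EC50 against chloroquine-resistant P. falciparum K1, which was assayed by the Desjardins method.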

Mus musculus [4] = experiment: Effect on survival of Plasmodium berghei NK65 infected ICR mice (Mus musculus) assessed as mean survival days at 10 mg/kg, intraperitoneal after 4 days; type: functional; outline: as §2
Plasmodium berghei [5] = experiment: Antimalarial activity against Plasmodium berghei NK65 infected ICR mice (Mus musculus) as reduced parasitaemia after 2.5 mg/kg intraperitoneal dose on day 4; type: functional; set-up: scale not given: the % may be the effect or the level left; outline: as §1
Mus musculus [6] = experiment: Survival of Plasmodium berghei NK65 infected ICR mice (Mus musculus) at 20 mg/kg, intraperitoneal after 4 days; type: functional; outline: as §2
Plasmodium berghei [7] = experiment: Antimalarial activity against Plasmodium berghei NK65 infected ICR mice (Mus musculus) as reduced parasitaemia after 20 mg/kg intraperitoneal dose on day 4; type: functional; set-up: scale not given: the % may be the effect or the level left; outline: as §1
Mus musculus [8] = experiment: Effect on survival of Plasmodium berghei NK65 infected ICR mice (Mus musculus) assessed as mean survival days at 2.5 mg/kg, intraperitoneal after 4 days; type: functional; outline: as §2
Mus musculus [9] = experiment: Effect on survival of Plasmodium berghei NK65 infected ICR mice (Mus musculus) assessed as mean survival days at 20 mg/kg, intraperitoneal after 4 days; type: functional; outline: as §2
Plasmodium berghei [10] = experiment: Antimalarial activity against Plasmodium berghei NK65 infected ICR mice (Mus musculus) as reduced parasitaemia on 10 mg/kg intraperitoneal dose on day 4; set-up: scale not given: the % may be the effect or the level left
Plasmodium berghei [11] = experiment: Antimalarial activity against Plasmodium berghei NK65 infected ICR mice (Mus musculus) as reduced parasitaemia after 12 doses of 15 mg/kg/8hrs; type: functional; set-up: scale not given: the % may be the effect or the level left
Outline: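 Oral four-day suppressive test against P. berghei NK-65 in five ICR mice, using short-span dosing every 8 h for 12 doses in total. % parasitemia suppression on day 4 is calculated against untreated infected controls, and mean survival days and mice alive on day 30 are recorded.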

Rattus norvegicus [12] = experiment: AUC (0-480 mins) in Wistar rat at 10 mg/kg, iv; type: ADME, organism-based, Plasma; set-up: time < 8 hr, dose 10 mg/kg, route intravenous; conditions: in vivo, 8 h
Outline: (§3)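 Preliminary pharmacokinetics in Wistar rats given 10 mg kg^-1 as a saline solution, either intravenously or orally. Values are the average of three animals. Half-life is determined for each route, and oral bioavailability is obtained by comparing the oral and intravenous routes.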

Rattus norvegicus [13] = experiment: AUC (0-480 mins) in Wistar rat at 10 mg/kg, po; type: ADME, organism-based, Plasma; set-up: time < 8 hr, dose 10 mg/kg, route oral; conditions: in vivo, 8 h; outline: as §3
[14] = Half life in Wistar rat at 10 mg/kg, iv; type: ADME, organism-based; set-up: dose 10 mg/kg, route intravenous; conditions: in vivo; outline: as §3
[15] = Half life in Wistar rat at 10 mg/kg, po; type: ADME, organism-based; set-up: dose 10 mg/kg, route oral; conditions: in vivo; outline: as §3
[16] = Oral bioavailability in Wistar rat at 10 mg/kg, po; type: ADME, organism-based; conditions: in vivo; outline: as §3
Mus musculus [17] = experiment: Effect on survival of Plasmodium berghei NK65 infected ICR mice (Mus musculus) assessed as mean survival days at 25 mg/kg/day, oral after 4 days
Mus musculus [18] = experiment: Effect on survival of Plasmodium berghei NK65 infected ICR mice (Mus musculus) assessed as mean survival days at 50 mg/kg/day, oral after 4 days
Mus musculus [19] = experiment: Effect on survival of Plasmodium berghei NK65 infected ICR mice (Mus musculus) assessed as mean survival days at 90 mg/kg/day, oral after 4 days
Mus musculus [20] = experiment: Effect on survival of Plasmodium berghei NK65 infected ICR mice (Mus musculus) assessed as mean survival days at 12 times of 30 mg/kg/8hrs, oral
Mus musculus [21] = experiment: Effect on survival of Plasmodium berghei NK65 infected ICR mice (Mus musculus) assessed as mean survival days at 12 times of 15 mg/kg/8hrs, oral
Mus musculus [22] = experiment: Effect on survival of Plasmodium berghei NK65 infected ICR mice (Mus musculus) assessed as mean survival days at 100 mg/kg/day, oral after 1 day
Mus musculus [23] = experiment: Effect on survival of Plasmodium berghei NK65 infected ICR mice (Mus musculus) assessed as mean survival days at 100 mg/kg/day, oral after 4 days
Plasmodium berghei [24] = experiment: Antimalarial activity against Plasmodium berghei NK65 infected ICR mice (Mus musculus) as reduced parasitaemia after 12 oral doses of 30 mg/kg/8hrs; set-up: scale not given: the % may be the effect or the level left
Plasmodium berghei [25] = experiment: Antimalarial activity against Plasmodium berghei NK65 infected ICR mice (Mus musculus) as reduced parasitaemia on 25 mg/kg/day oral dose after 4 days; set-up: scale not given: the % may be the effect or the level left
Plasmodium berghei [26] = experiment: Antimalarial activity against Plasmodium berghei NK65 infected ICR mice (Mus musculus) as reduced parasitaemia at 50 mg/kg/day oral dose after 4 days; set-up: scale not given: the % may be the effect or the level left
Plasmodium berghei [27] = experiment: Antimalarial activity against Plasmodium berghei NK65 infected ICR mice (Mus musculus) as reduced parasitaemia at 90 mg/kg/day oral dose after 4 days; set-up: scale not given: the % may be the effect or the level left
Plasmodium berghei [28] = experiment: Antimalarial activity against Plasmodium berghei NK65 infected ICR mice (Mus musculus) as reduced parasitaemia at 100 mg/kg/day oral dose after 4 days; set-up: scale not given: the % may be the effect or the level left
Plasmodium berghei [29] = experiment: Antimalarial activity against Plasmodium berghei NK65 infected ICR mice (Mus musculus) as reduced parasitaemia on day 4 after 1 day at 100 mg/kg/day oral dose; set-up: scale not given: the % may be the effect or the level left
Plasmodium berghei [30] = experiment: Antimalarial activity against Plasmodium berghei NK65 infected ICR mice (Mus musculus) as reduced parasitaemia at 30 mg/kg intraperitoneal dose on day 4; type: functional; set-up: scale not given: the % may be the effect or the level left; outline: as §2
Mus musculus [31] = experiment: Effect on survival of Plasmodium berghei NK65 infected ICR mice (Mus musculus) assessed as mean survival days at 30 mg/kg, intraperitoneal after 4 days; type: functional; outline: as §2
[32] = Plasmodium falciparum, K1, 48 h

`CCN(C)c1ccc2nc3ccc(=[N+](C)C)cc-3oc2c1.[O-][Cl+3]([O-])([O-])[O-]` showed an Activity (Plasmodium berghei [1]) of 71.7% and a Mean survival days (Mus musculus [2]) of 6.7 days.

`CN(C)c1ccc2nc3ccc(=[N+](C)C)cc-3oc2c1.[Cl-].[Cl][Zn][Cl]` gave a pEC50 (Plasmodium falciparum; [32]) of 7.90, an Activity (Plasmodium berghei [1]) of 17.1% and a Ratio [3] of 700. For the same compound, the Mean survival days (Mus musculus [2]) was 5.6 days.

With `CCN(CC)c1ccc2nc3ccc(=[N+](C)C)cc-3oc2c1.[Cl-]` the Activity (Plasmodium berghei [1]) was 85.3%, the Mean survival days (Mus musculus [2]) was 10 days and the Mean survival days (Mus musculus [4]) was 13 days. For the same compound, the Activity (Plasmodium berghei [5]) was 58.7%, the Activity (Mus musculus [6]) was 40% and the Activity (Plasmodium berghei [7]) was 100%. For the same compound, the Mean survival days (Mus musculus [8]) was 7.8 days, the Mean survival days (Mus musculus [9]) was >17 days and the Activity (Plasmodium berghei [10]) was 99.9%.

With `CN(C)c1ccc2nc3ccc(=[N+](C)C)cc-3oc2c1.[O-][Cl+3]([O-])([O-])[O-]` the Activity (Plasmodium berghei [1]) was 45.9% and the Mean survival days (Mus musculus [2]) was 6.7 days.

Work on `CCN(CC)c1ccc2nc3ccc(=[N+](C)C)cc-3oc2c1.[O-][Cl+3]([O-])([O-])[O-]` yielded an Activity (Plasmodium berghei [1]) of 77% and a Mean survival days (Mus musculus [2]) of 9.4 days.

For `CN(C)c1cc(O)c2nc3ccc(=[N+](C)C)cc-3oc2c1.[Cl-]`, the Activity (Plasmodium berghei [1]) was 4.2% and the Mean survival days (Mus musculus [2]) was 5.3 days.

With `CCN(CC)c1ccc2nc3ccc(N(CC)CC)cc3[o+]c2c1.[Cl-]` the pEC50 (Plasmodium falciparum) was 8.55, the pEC50 (Plasmodium falciparum; [32]) was 8.33 and the Activity (Plasmodium berghei [1]; 5 mg/kg) was 80.6% and 46.3%. For the same compound, the Ratio [3] was 830 and 2400, the Mean survival days (Mus musculus [4]) was >11 days and the Activity (Plasmodium berghei [5]) was 30.5%. For the same compound, the Activity (Plasmodium berghei [7]) was 95.8%, the Mean survival days (Mus musculus [9]) was >14 days and the Activity (Plasmodium berghei [11]) was 100%. For the same compound, the AUC (Rattus norvegicus [12]) was 717 ng·h/mL, the AUC (Rattus norvegicus [13]) was 690 ng·h/mL and the half-life [14] was 5.8 min. It also gave a half-life [15] of 59.2 min, a bioavailability [16] of 96.3% and a Mean survival days (Mus musculus [17]) of 7.6 days. For the same compound, the Mean survival days (Mus musculus [18]) was 14 days, the Mean survival days (Mus musculus [19]) was >24 days and the Mean survival days (Mus musculus [20]) was >13 days. The Mean survival days (Mus musculus [21]) was 14 days, the Mean survival days (Mus musculus [22]) was 13 days and the Mean survival days (Mus musculus [23]) was >28 days. It also gave an Activity (Plasmodium berghei [24]) of 100%, an Activity (Plasmodium berghei [25]) of 82.3% and an Activity (Plasmodium berghei [26]) of 98.6%. It also gave an Activity (Plasmodium berghei [27]) of 100%, an Activity (Plasmodium berghei [28]) of 100% and an Activity (Plasmodium berghei [10]) of 80.4%. For the same compound, the Activity (Plasmodium berghei [29]) was 100%.

In the case of `CCCCN(CCCC)c1ccc2nc3ccc(=[N+](CC)CC)cc-3oc2c1.[Cl-]`, the pEC50 (Plasmodium falciparum; [32]) was 8.62, the Activity (Plasmodium berghei [1]) was 83.1% and the Ratio [3] was 350. It also gave a Mean survival days (Mus musculus [2]) of 16 days.

`CCCCN(CCCC)c1ccc2nc3ccc(=[N+](C)C)cc-3oc2c1.[O-][Cl+3]([O-])([O-])[O-]` gave an Activity (Plasmodium berghei [1]) of 90.3% and a Mean survival days (Mus musculus [2]) of 11.4 days.

Compound `CN1CCN(c2cc(OC(=O)C(C)(C)C)c3nc4ccc(=[N+](C)C)cc-4oc3c2)CC1.[Cl-]` has a pEC50 (Plasmodium falciparum; [32]) of 6.57, an Activity (Plasmodium berghei [1]) of 19.9% and a Ratio [3] of 160. For the same compound, the Mean survival days (Mus musculus [2]) was 5.4 days.

Compound `CN1CCN(c2cc(O)c3nc4ccc(=[N+](C)C)cc-4oc3c2)CC1.[Cl-]` has a pEC50 (Plasmodium falciparum; [32]) of 6.70, an Activity (Plasmodium berghei [1]) of 17.4% and a Ratio [3] of 440. For the same compound, the Mean survival days (Mus musculus [2]) was 5.3 days.

Compound `C[N+](C)=c1ccc2nc3ccc(N4CCNCC4)cc3oc-2c1.[Cl-]` has a pEC50 (Plasmodium falciparum; [32]) of 7.55, an Activity (Plasmodium berghei [1]) of 54.8% and a Ratio [3] of 2300. It also gave a Mean survival days (Mus musculus [2]) of 6 days, a Mean survival days (Mus musculus [4]) of 7.4 days and an Activity (Plasmodium berghei [7]) of 98.1%. The Mean survival days (Mus musculus [9]) was 17.6 days, the Activity (Plasmodium berghei [30]) was 100% and the Mean survival days (Mus musculus [31]) was 16.4 days. The Mean survival days (Mus musculus [23]) was 17 days, the Activity (Plasmodium berghei [28]) was 100% and the Activity (Plasmodium berghei [10]) was 78.5%.

`CCN(CC)CCCC(C)Nc1ccnc2cc(Cl)ccc12` (centres undefined) [CHLOROQUINE] gave a pEC50 (Plasmodium falciparum; [32]) of 5.82, a Ratio [3] of 32 and a Mean survival days (Mus musculus [4]) of 22.7 days. The Activity (Plasmodium berghei [10]) was 90.6%.
